The source made the active and inactive calls. The calls are words filed in the database; no cut-off is given here.
target: T1, Sigma intracellular receptor 2 (Rattus norvegicus, UniProt Q5U3Y7); experiment: Displacement of [3H]-DTG from sigma 2 receptor in male Sprague-Dawley rat liver membrane assessed as inhibition constant in presence of pentazocine by liquid scintillation counter analysis; format: cell membranes; details: not given
T1 sequence (Q5U3Y7 whole entry): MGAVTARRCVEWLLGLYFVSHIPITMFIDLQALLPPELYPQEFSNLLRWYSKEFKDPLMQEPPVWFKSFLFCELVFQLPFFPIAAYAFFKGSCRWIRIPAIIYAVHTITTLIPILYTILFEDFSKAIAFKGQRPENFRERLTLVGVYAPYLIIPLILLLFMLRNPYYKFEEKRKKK

Compound	Ki [µM]
COC(=O)CCN1CC[C@]2(C)c3cc(O)ccc3C[C@H]1[C@H]2C	> 10
COC(=O)CCCN1CC[C@]2(C)c3cc(O)ccc3C[C@H]1[C@H]2C	> 10
C[C@@H]1[C@@H]2Cc3ccc(O)cc3[C@@]1(C)CCN2CCC(=O)O	> 10
C[C@@H]1[C@@H]2Cc3ccc(O)cc3[C@@]1(C)CCN2CCCC(=O)O	> 10
CCOC(=O)C(CCN1CC[C@]2(C)c3cc(O)ccc3C[C@H]1[C@H]2C)c1ccccc1 (mixture of isomers)	> 1
C[C@@H]1[C@@H]2Cc3ccc(O)cc3[C@@]1(C)CCN2CCC(C(=O)O)c1ccccc1 (mixture of isomers)	> 10
C[C@@H]1[C@@H]2Cc3ccc(O)cc3[C@@]1(C)CCN2CC(C(=O)O)c1ccccc1 (mixture of isomers)	> 10
CCOC(=O)C(CCCN1CC[C@]2(C)c3cc(O)ccc3C[C@H]1[C@H]2C)c1ccccc1 (mixture of isomers)	> 10
C[C@@H]1[C@@H]2Cc3ccc(O)cc3[C@@]1(C)CCN2CCCC(C(=O)O)c1ccccc1 (mixture of isomers)	> 10
CCOC(=O)C(CN1CC[C@]2(C)c3cc(O)ccc3C[C@H]1[C@H]2C)c1ccccc1 (mixture of isomers)	> 10

test system: Mus musculus; experiment: Antinociceptive activity in formalin-induced male CD1 mouse assessed as reduction in nociceptive behavior by measuring decrease in lifting/licking time at behavioral pain phase (II) at 5 to 7 mg/kg, ip pre-administered with compound for 20 mins followed by formalin induction and measured for 1 hrs; format: functional, organism-based; details: dose 5-7 mg/kg, time 80.0 min
Summary of the method: (§1)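 Male CD1 mice, 8–12 weeks, randomized and acclimated 20 min. Drug in saline with 0.5% v/v DMSO given i.p. 20 min before formalin (5%, 10 μL) into the right hind-paw plantar surface. Licking, flicking or shaking of the injected paw recorded every 5 min for 1 h by a blinded observer.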

Compound	Activity
CCOC(=O)C(CCN1CC[C@]2(C)c3cc(O)ccc3C[C@H]1[C@H]2C)c1ccccc1 (mixture of isomers)	Active

test system: Mus musculus; experiment: Antinociceptive activity in formalin-induced male CD1 mouse model assessed as effect on nociceptive behavior by measuring behavioral pain (phase II) at 3 mg/kg, ip pre-administered with compound for 20 mins followed by formalin induction and measured for 1 hrs; format: functional, organism-based; details: time 80.0 min; summary of the method: as §1

Compound	Activity
CCOC(=O)C(CCN1CC[C@]2(C)c3cc(O)ccc3C[C@H]1[C@H]2C)c1ccccc1 (mixture of isomers)	Not active; Compound Did Not Significantly Modify Licking And Flicking/Shanking Time Of Injected Paw

target: Kappa-type opioid receptor (Cavia porcellus, UniProt P41144); experiment: Displacement of [3H]-U69593 from KOR in male Dunkin-Hartley guinea pig brain membrane assessed as inhibition constant incubated for 30 mins by liquid scintillation counter analysis; format: cell membranes; details: not given
Sequence (P41144 whole entry): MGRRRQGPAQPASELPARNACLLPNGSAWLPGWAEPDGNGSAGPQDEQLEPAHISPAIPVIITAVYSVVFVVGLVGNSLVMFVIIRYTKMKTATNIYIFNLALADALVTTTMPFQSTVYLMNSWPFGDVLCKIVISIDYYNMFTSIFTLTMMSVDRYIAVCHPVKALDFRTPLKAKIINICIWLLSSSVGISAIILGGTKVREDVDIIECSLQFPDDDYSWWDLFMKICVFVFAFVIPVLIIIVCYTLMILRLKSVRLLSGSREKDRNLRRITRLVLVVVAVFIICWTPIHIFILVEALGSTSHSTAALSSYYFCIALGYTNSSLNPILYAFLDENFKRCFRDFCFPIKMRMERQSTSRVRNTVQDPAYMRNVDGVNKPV

Compound	Ki [µM]
COC(=O)CCN1CC[C@]2(C)c3cc(O)ccc3C[C@H]1[C@H]2C	> 5
COC(=O)CCCN1CC[C@]2(C)c3cc(O)ccc3C[C@H]1[C@H]2C	> 5
C[C@@H]1[C@@H]2Cc3ccc(O)cc3[C@@]1(C)CCN2CCC(=O)O	> 5
C[C@@H]1[C@@H]2Cc3ccc(O)cc3[C@@]1(C)CCN2CCCC(=O)O	> 5
CCOC(=O)C(CCN1CC[C@]2(C)c3cc(O)ccc3C[C@H]1[C@H]2C)c1ccccc1 (mixture of isomers)	> 5
C[C@@H]1[C@@H]2Cc3ccc(O)cc3[C@@]1(C)CCN2CCC(C(=O)O)c1ccccc1 (mixture of isomers)	> 5
C[C@@H]1[C@@H]2Cc3ccc(O)cc3[C@@]1(C)CCN2CC(C(=O)O)c1ccccc1 (mixture of isomers)	> 5
CCOC(=O)C(CCCN1CC[C@]2(C)c3cc(O)ccc3C[C@H]1[C@H]2C)c1ccccc1 (mixture of isomers)	> 5
C[C@@H]1[C@@H]2Cc3ccc(O)cc3[C@@]1(C)CCN2CCCC(C(=O)O)c1ccccc1 (mixture of isomers)	> 5
CCOC(=O)C(CN1CC[C@]2(C)c3cc(O)ccc3C[C@H]1[C@H]2C)c1ccccc1 (mixture of isomers)	> 5

test system: not listed separately; experiment: Stability of the compound in C57 mouse plasma at 200 uM measured at >= 20 mins by RP-HPLC analysis; format: ADME, cell-free; details: not given
Summary of the method: (§2)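 A 10 mM DMSO stock was added to C57 mouse plasma prewarmed to 37 °C (final 200 μM) and held at 37 ± 0.5 °C. Samples taken at 0, 1, 5, 20 and 60 min were deproteinized 1:1 with acetonitrile containing 0.1% HCOOH (100 μM), centrifuged, filtered, and analysed by C18 RP-HPLC-DAD. Duplicates; t1/2 from a one-phase exponential decay fit with the plateau fixed at 0.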

Compound	Stability
CCOC(=O)C(CCN1CC[C@]2(C)c3cc(O)ccc3C[C@H]1[C@H]2C)c1ccccc1 (mixture of isomers)	Unstable

test system: not listed separately; experiment: Stability of the compound in C57 mouse plasma at 200 uM measured up to 5 mins by RP-HPLC analysis; format: ADME, cell-free; details: not given; summary of the method: as §2

Compound	Stability
CCOC(=O)C(CCN1CC[C@]2(C)c3cc(O)ccc3C[C@H]1[C@H]2C)c1ccccc1 (mixture of isomers)	Stable

test system: not listed separately; experiment: Stability of the compound in C57 mouse plasma assessed as half life at 200 uM measured up to 60 mins by RP-HPLC analysis; format: ADME, cell-free; details: 1 h; summary of the method: as §2

Compound	t1/2 [h]
CCOC(=O)C(CCN1CC[C@]2(C)c3cc(O)ccc3C[C@H]1[C@H]2C)c1ccccc1 (mixture of isomers)	0.5178

test system: not listed separately; experiment: Stability of the compound in C57 mouse plasma assessed as retention time at 200 uM measured up to 60 mins by RP-HPLC analysis; format: ADME, cell-free; details: 1 h; summary of the method: as §2

Compound	Retention_time [min]
CCOC(=O)C(CCN1CC[C@]2(C)c3cc(O)ccc3C[C@H]1[C@H]2C)c1ccccc1 (mixture of isomers)	10.52

target: Mu-type opioid receptor (Rattus norvegicus, UniProt P33535); experiment: Displacement of [3H]-DAMGO from MOR in male Sprague-Dawley rat brain membrane assessed as inhibition constant incubated for 45 mins by liquid scintillation counter analysis; format: cell membranes; details: not given
Sequence (P33535 whole entry): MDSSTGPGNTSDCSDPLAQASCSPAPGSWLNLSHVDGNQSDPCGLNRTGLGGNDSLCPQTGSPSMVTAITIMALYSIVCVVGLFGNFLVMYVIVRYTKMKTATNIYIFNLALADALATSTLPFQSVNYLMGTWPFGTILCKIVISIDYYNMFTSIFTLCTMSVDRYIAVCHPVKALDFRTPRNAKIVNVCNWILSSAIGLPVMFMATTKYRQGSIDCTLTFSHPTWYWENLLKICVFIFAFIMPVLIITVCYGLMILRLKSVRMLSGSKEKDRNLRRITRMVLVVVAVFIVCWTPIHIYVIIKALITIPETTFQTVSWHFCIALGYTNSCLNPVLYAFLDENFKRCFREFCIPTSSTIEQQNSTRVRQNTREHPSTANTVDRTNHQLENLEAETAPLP

Compound	Ki [µM]
COC(=O)CCN1CC[C@]2(C)c3cc(O)ccc3C[C@H]1[C@H]2C	> 5
COC(=O)CCCN1CC[C@]2(C)c3cc(O)ccc3C[C@H]1[C@H]2C	> 5
C[C@@H]1[C@@H]2Cc3ccc(O)cc3[C@@]1(C)CCN2CCC(=O)O	> 5
C[C@@H]1[C@@H]2Cc3ccc(O)cc3[C@@]1(C)CCN2CCCC(=O)O	> 5
CCOC(=O)C(CCN1CC[C@]2(C)c3cc(O)ccc3C[C@H]1[C@H]2C)c1ccccc1 (mixture of isomers)	> 5
C[C@@H]1[C@@H]2Cc3ccc(O)cc3[C@@]1(C)CCN2CCC(C(=O)O)c1ccccc1 (mixture of isomers)	> 5
C[C@@H]1[C@@H]2Cc3ccc(O)cc3[C@@]1(C)CCN2CC(C(=O)O)c1ccccc1 (mixture of isomers)	> 5
CCOC(=O)C(CCCN1CC[C@]2(C)c3cc(O)ccc3C[C@H]1[C@H]2C)c1ccccc1 (mixture of isomers)	> 5
C[C@@H]1[C@@H]2Cc3ccc(O)cc3[C@@]1(C)CCN2CCCC(C(=O)O)c1ccccc1 (mixture of isomers)	> 5
CCOC(=O)C(CN1CC[C@]2(C)c3cc(O)ccc3C[C@H]1[C@H]2C)c1ccccc1 (mixture of isomers)	> 5

test system: not listed separately; experiment: Chemical stability of the compound in aqueous phosphate buffer at pH 7.4 assessed as half life at 200 uM by RP-HPLC analysis; format: physicochemical; details: pH 7.4, 200 µM
Summary of the method: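 A 10 mM DMSO stock was added to pH 7.4 phosphate buffer prewarmed to 37 °C (final 200 μM) and held at 37 ± 0.5 °C for up to 300 min. Aliquots were mixed 1:1 with acetonitrile (100 μM), filtered and run on C18 RP-HPLC with DAD at 285 nm against a 10–250 μM calibration curve. Duplicates; t1/2 from a one-phase exponential decay fit.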

Compound	t1/2 [h]
CCOC(=O)C(CCN1CC[C@]2(C)c3cc(O)ccc3C[C@H]1[C@H]2C)c1ccccc1 (mixture of isomers)	5

target: Delta-type opioid receptor (Rattus norvegicus, UniProt P33533); experiment: Displacement of [3H]-Deltorphin from DOR in male Sprague-Dawley rat brain membrane assessed as inhibition constant incubated for 45 mins by liquid scintillation counter analysis; format: cell membranes; details: not given
Sequence (P33533 whole entry): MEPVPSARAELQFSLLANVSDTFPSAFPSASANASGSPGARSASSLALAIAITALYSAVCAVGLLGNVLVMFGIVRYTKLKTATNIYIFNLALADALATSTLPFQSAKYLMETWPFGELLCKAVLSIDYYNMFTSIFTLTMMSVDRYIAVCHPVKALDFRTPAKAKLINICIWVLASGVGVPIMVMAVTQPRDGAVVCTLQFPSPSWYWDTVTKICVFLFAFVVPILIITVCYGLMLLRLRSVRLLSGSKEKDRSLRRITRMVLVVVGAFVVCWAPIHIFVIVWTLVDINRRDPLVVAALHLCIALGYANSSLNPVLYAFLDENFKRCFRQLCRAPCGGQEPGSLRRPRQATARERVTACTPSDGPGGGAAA

Compound	Ki [µM]
COC(=O)CCN1CC[C@]2(C)c3cc(O)ccc3C[C@H]1[C@H]2C	> 5
COC(=O)CCCN1CC[C@]2(C)c3cc(O)ccc3C[C@H]1[C@H]2C	> 5
C[C@@H]1[C@@H]2Cc3ccc(O)cc3[C@@]1(C)CCN2CCC(=O)O	> 5
C[C@@H]1[C@@H]2Cc3ccc(O)cc3[C@@]1(C)CCN2CCCC(=O)O	> 5
CCOC(=O)C(CCN1CC[C@]2(C)c3cc(O)ccc3C[C@H]1[C@H]2C)c1ccccc1 (mixture of isomers)	> 5
C[C@@H]1[C@@H]2Cc3ccc(O)cc3[C@@]1(C)CCN2CCC(C(=O)O)c1ccccc1 (mixture of isomers)	> 5
C[C@@H]1[C@@H]2Cc3ccc(O)cc3[C@@]1(C)CCN2CC(C(=O)O)c1ccccc1 (mixture of isomers)	> 5
CCOC(=O)C(CCCN1CC[C@]2(C)c3cc(O)ccc3C[C@H]1[C@H]2C)c1ccccc1 (mixture of isomers)	> 5
C[C@@H]1[C@@H]2Cc3ccc(O)cc3[C@@]1(C)CCN2CCCC(C(=O)O)c1ccccc1 (mixture of isomers)	> 5
CCOC(=O)C(CN1CC[C@]2(C)c3cc(O)ccc3C[C@H]1[C@H]2C)c1ccccc1 (mixture of isomers)	> 5

test system: Mus musculus; experiment: Antinociceptive activity in formalin-induced male CD1 mouse model assessed as effect on nociceptive behavior by measuring rapid pain response (phase I) at 3 to 7 mg/kg, ip pre-administered with compound for 20 mins followed by formalin induction and measured for 1 hrs; format: functional, organism-based; details: dose 3-7 mg/kg, time 80.0 min; summary of the method: as §1

Compound	Activity
CCOC(=O)C(CCN1CC[C@]2(C)c3cc(O)ccc3C[C@H]1[C@H]2C)c1ccccc1 (mixture of isomers)	Not active; Compound Did Not Significantly Modify Licking And Flicking/Shanking Time Of Injected Paw

target: Sigma non-opioid intracellular receptor 1 (Rattus norvegicus, UniProt Q9R0C9); experiment: Displacement of [3H]-pentazocine from sigma 1 receptor in male Sprague-Dawley rat liver membrane assessed as inhibition constant by liquid scintillation counter analysis; format: cell membranes; details: not given
Sequence (Q9R0C9 whole entry): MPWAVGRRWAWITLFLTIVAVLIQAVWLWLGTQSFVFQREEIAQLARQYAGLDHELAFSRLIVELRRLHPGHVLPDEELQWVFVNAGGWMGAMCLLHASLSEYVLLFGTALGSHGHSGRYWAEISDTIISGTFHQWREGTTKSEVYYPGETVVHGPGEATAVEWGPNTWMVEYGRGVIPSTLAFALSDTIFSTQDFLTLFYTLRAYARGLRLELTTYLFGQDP

Compound	Ki [µM]
COC(=O)CCN1CC[C@]2(C)c3cc(O)ccc3C[C@H]1[C@H]2C	> 10
COC(=O)CCCN1CC[C@]2(C)c3cc(O)ccc3C[C@H]1[C@H]2C	0.159
C[C@@H]1[C@@H]2Cc3ccc(O)cc3[C@@]1(C)CCN2CCC(=O)O	> 10
C[C@@H]1[C@@H]2Cc3ccc(O)cc3[C@@]1(C)CCN2CCCC(=O)O	> 10
CCOC(=O)C(CCN1CC[C@]2(C)c3cc(O)ccc3C[C@H]1[C@H]2C)c1ccccc1 (mixture of isomers)	0.0275
C[C@@H]1[C@@H]2Cc3ccc(O)cc3[C@@]1(C)CCN2CCC(C(=O)O)c1ccccc1 (mixture of isomers)	> 10
C[C@@H]1[C@@H]2Cc3ccc(O)cc3[C@@]1(C)CCN2CC(C(=O)O)c1ccccc1 (mixture of isomers)	0.664
CCOC(=O)C(CCCN1CC[C@]2(C)c3cc(O)ccc3C[C@H]1[C@H]2C)c1ccccc1 (mixture of isomers)	0.594
C[C@@H]1[C@@H]2Cc3ccc(O)cc3[C@@]1(C)CCN2CCCC(C(=O)O)c1ccccc1 (mixture of isomers)	> 10
CCOC(=O)C(CN1CC[C@]2(C)c3cc(O)ccc3C[C@H]1[C@H]2C)c1ccccc1 (mixture of isomers)	> 10

test system: Mus musculus; experiment: Antinociceptive activity in formalin-induced male CD1 mouse assessed as reduction in nociceptive behavior by measuring decrease in flinches at behavioral pain phase (II) at 5 to 7 mg/kg, ip pre-administered with compound for 20 mins followed by formalin induction and measured for 1 hrs; format: functional, organism-based; details: dose 5-7 mg/kg, time 80.0 min; summary of the method: as §1

Compound	Activity
CCOC(=O)C(CCN1CC[C@]2(C)c3cc(O)ccc3C[C@H]1[C@H]2C)c1ccccc1 (mixture of isomers)	Active

— ChEMBL document CHEMBL6182827 (RSC Med Chem, 2025)
